Activity calls are given as the source filed them. How the calls were made is not given here.

Test system in one assay: not listed separately
In words: cytotoxicity toward TWIST-knockdown HMLE CSC-like cells – cell-based, CellTiter-Glo luminescence, dry powder, dose response (AID 588703). The settings on record: HMLE_shTWIST viability, CellTiter-Glo luminescence, 72 h. Summed up: (§1)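 Incubation: 72 h compound exposure, dosing 24 h post-seeding / System: HMLE_shTWIST stable human breast line, EMT-induced, CSC-like / Detection: CellTiter-Glo luminescence / Buffer or medium: serum-free screening medium / Controls: DMSO-only wells as negative control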
(In general: Cellular ATP, detected with luciferase, serves as a proxy for viable cell number.)
For the molecule `O=C(COc1ccc(Cl)cc1Cl)N/N=C/c1cnc[nH]1`, the result was inactive.

For a further assay, the system named is HMLE_shTWIST viability, CellTiter-Glo luminescence, 72 h. The description is as above.
Details: not given
Summed up: as §1
Consider `O=C(COc1cc(Cl)ccc1Cl)N/N=C/c1ccc[nH]1`, for which the concentration at half-maximal activity (AC50) is 920 nM.

For `O=C(N/N=C/c1ccc[nH]1)c1cc2ccccc2o1`, the AC50 was 180 nM.

Regarding `CC(C)(C)c1ccc2c(c1)OC(C(=O)N/N=C/c1ccc[nH]1)CO2` (configuration not stated), the AC50 is 2890 nM.

As to `O=C(COc1c(Cl)cc(Cl)cc1Cl)N/N=C/c1ccc[nH]1`, the AC50 was 110 nM.

With `Cc1cc(Cl)ccc1OCC(=O)N/N=C/c1ccc[nH]1`, the AC50 was 1600 nM.

Consider `O=C(COc1ccc(Cl)cc1Cl)N/N=C/c1ccc[nH]1`, for which the AC50 is 2210 nM.

A word on the AC50: it is the concentration giving half of the maximal activity seen.

These data come from PubChem BioAssay AID588703 (Broad Institute, 2011).
